Laboratory results from ChEMBL document CHEMBL4715745, “Synthesis and biological evaluation of novel FK228 analogues as potential isoform selective HDAC inhibitors” (Eur J Med Chem, 2016).
Values belong to the compound of their own block, whether it stands above or below them.

Tests used:
Histone deacetylase 1 = Histone deacetylase 1 (Homo sapiens, UniProt Q13547); assay: Inhibition of human HDAC1 expressed in 293T cells using Ac-KGLGK(Ac)-MCA as substrate incubated for 30 mins in presence of 0.1 mM DTT by fluorescence plate reader assay; parameters: species or system HEK293T
Histone deacetylase 1, sequence (Q13547 whole entry): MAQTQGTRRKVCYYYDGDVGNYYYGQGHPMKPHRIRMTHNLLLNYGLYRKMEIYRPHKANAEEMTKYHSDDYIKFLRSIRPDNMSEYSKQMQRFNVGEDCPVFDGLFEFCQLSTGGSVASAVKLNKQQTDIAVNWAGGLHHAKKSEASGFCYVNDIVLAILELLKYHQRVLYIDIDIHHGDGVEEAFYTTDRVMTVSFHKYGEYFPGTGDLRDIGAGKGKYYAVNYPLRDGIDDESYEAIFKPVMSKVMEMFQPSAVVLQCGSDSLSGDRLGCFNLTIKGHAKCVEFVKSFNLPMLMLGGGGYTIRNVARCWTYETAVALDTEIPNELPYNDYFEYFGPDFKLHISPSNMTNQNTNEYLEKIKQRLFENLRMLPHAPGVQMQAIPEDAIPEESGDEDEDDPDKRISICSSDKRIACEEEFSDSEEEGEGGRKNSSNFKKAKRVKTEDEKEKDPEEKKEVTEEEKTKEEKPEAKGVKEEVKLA

[1] = molecular target: T1, Protein deacetylase HDAC6 (Mus musculus, UniProt Q9Z2V5); assay: Inhibition of mouse HDAC6 expressed in 293T cells using Ac-KGLGK(Ac)-MCA as substrate incubated for 30 mins in presence of 0.1 mM DTT by fluorescence plate reader assay; parameters: species or system HEK293T
T1 sequence (Q9Z2V5 whole entry): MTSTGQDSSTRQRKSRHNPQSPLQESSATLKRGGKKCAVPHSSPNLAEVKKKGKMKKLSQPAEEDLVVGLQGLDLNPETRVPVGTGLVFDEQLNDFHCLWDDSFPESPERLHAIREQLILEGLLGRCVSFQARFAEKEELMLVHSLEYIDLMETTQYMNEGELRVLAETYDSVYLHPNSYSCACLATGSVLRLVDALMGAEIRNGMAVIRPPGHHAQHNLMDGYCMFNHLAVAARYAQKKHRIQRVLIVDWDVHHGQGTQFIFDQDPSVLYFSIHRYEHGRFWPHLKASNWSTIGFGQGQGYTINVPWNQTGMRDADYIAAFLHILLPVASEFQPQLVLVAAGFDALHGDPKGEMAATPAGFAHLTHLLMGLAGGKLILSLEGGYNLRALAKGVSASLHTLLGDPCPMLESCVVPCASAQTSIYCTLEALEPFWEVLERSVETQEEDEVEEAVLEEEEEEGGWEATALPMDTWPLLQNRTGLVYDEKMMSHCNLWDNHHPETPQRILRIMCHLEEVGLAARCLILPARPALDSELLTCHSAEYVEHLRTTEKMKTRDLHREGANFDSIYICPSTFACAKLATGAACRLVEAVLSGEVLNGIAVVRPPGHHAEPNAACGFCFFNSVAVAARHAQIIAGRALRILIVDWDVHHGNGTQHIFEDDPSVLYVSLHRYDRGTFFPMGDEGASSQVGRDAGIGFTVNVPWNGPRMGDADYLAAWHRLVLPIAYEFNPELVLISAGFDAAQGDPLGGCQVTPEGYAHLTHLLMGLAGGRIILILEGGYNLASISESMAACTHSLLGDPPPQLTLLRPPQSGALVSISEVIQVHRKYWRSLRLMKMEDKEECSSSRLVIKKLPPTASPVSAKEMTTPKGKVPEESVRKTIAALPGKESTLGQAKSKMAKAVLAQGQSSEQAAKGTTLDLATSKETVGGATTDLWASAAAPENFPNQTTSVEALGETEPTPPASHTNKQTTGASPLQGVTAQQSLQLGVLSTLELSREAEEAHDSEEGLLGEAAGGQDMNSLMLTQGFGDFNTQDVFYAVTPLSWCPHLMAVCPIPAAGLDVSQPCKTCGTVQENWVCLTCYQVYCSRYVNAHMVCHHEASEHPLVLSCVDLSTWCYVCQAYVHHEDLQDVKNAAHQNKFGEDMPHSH
Procedure, shortened: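 HDAC enzyme assay run in the presence of 0.1 mM dithiothreitol (DTT); IC₅₀ determined.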

[2] = Selectivity index, ratio of IC50 for mouse HDAC6 expressed in 293T cells to IC50 for human HDAC1 expressed in 293T cells using Ac-KGLGK(Ac)-MCA as substrate incubated for 30 mins in presence of 0.1 mM DTT by fluorescence plate reader assay; conditions: 0.5 h
Procedure, shortened: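 Ratio of HDAC6 IC₅₀ to HDAC1 IC₅₀, taken as selectivity for class I HDAC1 over class II HDAC6. Both enzyme assays were run in the presence of 0.1 mM DTT.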

[3] = Growth inhibition of human HBC4 cells measured after 48 hrs by sulforhodamine B assay; type: functional
Procedure, shortened: (§1)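 Panel of 39 human cancer cell lines tested at the Japanese Foundation for Cancer Research. Five concentrations per compound, spanning 10⁻¹¹–10⁻⁷ M, 10⁻¹⁰–10⁻⁶ M or 10⁻⁸–10⁻⁴ M, were used to build dose-response curves. GI₅₀ is the concentration giving 50% growth inhibition relative to control.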

[4] = Growth inhibition of human BSY1 cells measured after 48 hrs by sulforhodamine B assay; type: functional; conditions: BSY-1; procedure, shortened: as §1
[5] = Growth inhibition of human HBC5 cells measured after 48 hrs by sulforhodamine B assay; type: functional; procedure, shortened: as §1
MCF7 = assay: Growth inhibition of human MCF7 cells measured after 48 hrs by sulforhodamine B assay; type: functional; procedure, shortened: as §1
MDA-MB-231 = assay: Growth inhibition of human MDA-MB-231 cells measured after 48 hrs by sulforhodamine B assay; type: functional; procedure, shortened: as §1
U-251 = assay: Growth inhibition of human U-251 cells measured after 48 hrs by sulforhodamine B assay; type: functional; procedure, shortened: as §1
SF-268 = assay: Growth inhibition of human SF-268 cells measured after 48 hrs by sulforhodamine B assay; type: functional; procedure, shortened: as §1
SF-295 = assay: Growth inhibition of human SF-295 cells measured after 48 hrs by sulforhodamine B assay; type: functional; procedure, shortened: as §1
SF-539 = assay: Growth inhibition of human SF-539 cells measured after 48 hrs by sulforhodamine B assay; type: functional; procedure, shortened: as §1
SNB-75 = assay: Growth inhibition of human SNB-75 cells measured after 48 hrs by sulforhodamine B assay; type: functional; procedure, shortened: as §1
SNB-78 = assay: Growth inhibition of human SNB-78 cells measured after 48 hrs by sulforhodamine B assay; type: functional; procedure, shortened: as §1
HCC 2998 = assay: Growth inhibition of human HCC 2998 cells measured after 48 hrs by sulforhodamine B assay; type: functional; procedure, shortened: as §1
KM12 = assay: Growth inhibition of human KM12 cells measured after 48 hrs by sulforhodamine B assay; type: functional; procedure, shortened: as §1
HT-29 = assay: Growth inhibition of human HT-29 cells measured after 48 hrs by sulforhodamine B assay; type: functional; procedure, shortened: as §1
HCT-15 = assay: Growth inhibition of human HCT-15 cells measured after 48 hrs by sulforhodamine B assay; type: functional; procedure, shortened: as §1
HCT-116 = assay: Growth inhibition of human HCT-116 cells measured after 48 hrs by sulforhodamine B assay; type: functional; procedure, shortened: as §1
NCI-H23 = assay: Growth inhibition of human NCI-H23 cells measured after 48 hrs by sulforhodamine B assay; type: functional; procedure, shortened: as §1
NCI-H226 = assay: Growth inhibition of human NCI-H226 cells measured after 48 hrs by sulforhodamine B assay; type: functional; procedure, shortened: as §1
NCI-H522 = assay: Growth inhibition of human NCI-H522 cells measured after 48 hrs by sulforhodamine B assay; type: functional; procedure, shortened: as §1
NCI-H460 = assay: Growth inhibition of human NCI-H460 cells measured after 48 hrs by sulforhodamine B assay; type: functional; procedure, shortened: as §1
A549 = assay: Growth inhibition of human A549 cells measured after 48 hrs by sulforhodamine B assay; type: functional; procedure, shortened: as §1
DMS-273 = assay: Growth inhibition of human DMS-273 cells measured after 48 hrs by sulforhodamine B assay; type: functional; procedure, shortened: as §1
DMS-114 = assay: Growth inhibition of human DMS-114 cells measured after 48 hrs by sulforhodamine B assay; type: functional; procedure, shortened: as §1
LOX IMVI = assay: Growth inhibition of human LOX IMVI cells measured after 48 hrs by sulforhodamine B assay; type: functional; procedure, shortened: as §1
OVCAR-3 = assay: Growth inhibition of human OVCAR-3 cells measured after 48 hrs by sulforhodamine B assay; type: functional; procedure, shortened: as §1
OVCAR-4 = assay: Growth inhibition of human OVCAR-4 cells measured after 48 hrs by sulforhodamine B assay; type: functional; procedure, shortened: as §1
OVCAR-5 = assay: Growth inhibition of human OVCAR-5 cells measured after 48 hrs by sulforhodamine B assay; type: functional; procedure, shortened: as §1
OVCAR-8 = assay: Growth inhibition of human OVCAR-8 cells measured after 48 hrs by sulforhodamine B assay; type: functional; procedure, shortened: as §1
SK-OV-3 = assay: Growth inhibition of human SK-OV-3 cells measured after 48 hrs by sulforhodamine B assay; type: functional; procedure, shortened: as §1
RXF 631 = assay: Growth inhibition of human RXF 631 cells measured after 48 hrs by sulforhodamine B assay; type: functional; procedure, shortened: as §1
ACHN = assay: Growth inhibition of human ACHN cells measured after 48 hrs by sulforhodamine B assay; type: functional; procedure, shortened: as §1
St-4 = assay: Growth inhibition of human St-4 cells measured after 48 hrs by sulforhodamine B assay; type: functional; procedure, shortened: as §1
MKN-1 = assay: Growth inhibition of human MKN-1 cells measured after 48 hrs by sulforhodamine B assay; type: functional; procedure, shortened: as §1
MKN-7 = assay: Growth inhibition of human MKN-7 cells measured after 48 hrs by sulforhodamine B assay; type: functional; procedure, shortened: as §1
MKN-28 = assay: Growth inhibition of human MKN-28 cells measured after 48 hrs by sulforhodamine B assay; type: functional; procedure, shortened: as §1
MKN-45 = assay: Growth inhibition of human MKN-45 cells measured after 48 hrs by sulforhodamine B assay; type: functional; procedure, shortened: as §1
MKN-74 = assay: Growth inhibition of human MKN-74 cells measured after 48 hrs by sulforhodamine B assay; type: functional; procedure, shortened: as §1
DU-145 = assay: Growth inhibition of human DU-145 cells measured after 48 hrs by sulforhodamine B assay; type: functional; procedure, shortened: as §1
PC-3 = assay: Growth inhibition of human PC-3 cells measured after 48 hrs by sulforhodamine B assay; type: functional; procedure, shortened: as §1

IC50 (Histone deacetylase 1): 4.7 nM | IC50 [1]: 859 nM | GI50 (MCF7): 190 nM | GI50 (MDA-MB-231): 53 nM | GI50 (U-251): 120 nM | GI50 (HCC 2998): 32 nM | GI50 (HT-29): 42 nM | GI50 (HCT-15): 20000 nM | GI50 (HCT-116): 26 nM | GI50 (NCI-H23): 130 nM | GI50 (NCI-H226): 410 nM | GI50 (NCI-H522): 10 nM | GI50 (NCI-H460): 56 nM | GI50 (A549): 52 nM | GI50 (OVCAR-3): 64 nM | GI50 (OVCAR-4): 270 nM | GI50 (OVCAR-5): 49 nM | GI50 (OVCAR-8): 54 nM | GI50 (SK-OV-3): 63 nM | GI50 (ACHN): 460 nM | GI50 (MKN-1): 73 nM | GI50 (MKN-7): 380 nM | GI50 (MKN-28): 1400 nM | GI50 (MKN-45): 1900 nM | GI50 (MKN-74): 100 nM | GI50 (DU-145): 39 nM | GI50 (PC-3): 170 nM
Compound: C/C=C1\NC(=O)[C@H]2CSSCC/C=C/[C@H](CC(=O)N[C@H](C(C)C)C(=O)N2)OC(=O)CNC1=O
Ratio IC50 [2]: 182 | GI50 [3]: 170 nM | GI50 [4]: 200 nM | GI50 [5]: 630 nM | GI50 (SF-268): 110 nM | GI50 (SF-295): 280 nM | GI50 (SF-539): 10 nM | GI50 (SNB-75): 10 nM | GI50 (SNB-78): 10 nM | GI50 (KM12): 45 nM | GI50 (DMS-273): 230 nM | GI50 (DMS-114): 43 nM | GI50 (LOX IMVI): 25 nM | GI50 (RXF 631): 230 nM | GI50 (St-4): 1100 nM

Compound: CC(C)[C@H]1NC(=O)C[C@H]2/C=C/CCSSC[C@@H](NC1=O)C(=O)N[C@@H](C)C(=O)NCC(=O)O2
IC50 (Histone deacetylase 1): 184 nM | IC50 [1]: 1020 nM | Ratio IC50 [2]: 6 | GI50 [3]: 17000 nM | GI50 [4]: 27000 nM | GI50 [5]: 21000 nM | GI50 (MCF7): 17000 nM | GI50 (MDA-MB-231): 16000 nM | GI50 (U-251): 17000 nM | GI50 (SF-268): 17000 nM | GI50 (SF-295): 51000 nM | GI50 (SF-539): 15000 nM | GI50 (SNB-75): 14000 nM | GI50 (SNB-78): 13000 nM | GI50 (HCC 2998): 13000 nM | GI50 (KM12): 15000 nM | GI50 (HT-29): 12000 nM | GI50 (HCT-15): 100000 nM | GI50 (HCT-116): 11000 nM | GI50 (NCI-H23): 27000 nM | GI50 (NCI-H226): 21000 nM | GI50 (NCI-H522): 1700 nM | GI50 (NCI-H460): 43000 nM | GI50 (A549): 18000 nM | GI50 (DMS-273): 47000 nM | GI50 (DMS-114): 15000 nM | GI50 (LOX IMVI): 4500 nM | GI50 (OVCAR-3): 16000 nM | GI50 (OVCAR-4): 22000 nM | GI50 (OVCAR-5): 15000 nM | GI50 (OVCAR-8): 31000 nM | GI50 (SK-OV-3): 16000 nM | GI50 (RXF 631): 100000 nM | GI50 (ACHN): 100000 nM | GI50 (St-4): 62000 nM | GI50 (MKN-1): 14000 nM | GI50 (MKN-7): 43000 nM | GI50 (MKN-28): 24000 nM | GI50 (MKN-45): 100000 nM | GI50 (MKN-74): 18000 nM | GI50 (DU-145): 15000 nM | GI50 (PC-3): 13000 nM
